Measurements: ChEMBL document CHEMBL5346932, “Structure-activity relationships of actively FhuE transported rifabutin derivatives with potent activity against Acinetobacter baumannii” (Eur J Med Chem, 2023)
≈ marks a conversion by molar mass, not a printed value. Calls of active or inactive are those of the source. The rule behind the calls is not given here.

Key:
[1] = system: Staphylococcus aureus; test: Antibacterial activity against Staphylococcus aureus USA300 UAMS-1625 assessed as fold reduction in MIC incubated for 20 hrs by CLSI based microbroth dilution method relative to rifabutin; assay type: functional
How it was run: (§1)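 CLSI broth microdilution in CAMHB against S. aureus USA300 UAMS-1625. Compounds in 2-fold dilution series; inoculum 5×10^5 CFU/mL. Incubated without shaking at 35 °C for 20 h. MIC read visually as the lowest concentration preventing visible growth. Fold changes are relative to the rifabutin MIC.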

[2] = system: Acinetobacter baumannii; test: Antibacterial activity against Acinetobacter baumannii HUMC1 cultured in RPMI 1640 medium supplemented with 10% FCS assessed as bacterial growth inhibition incubated for 20 hrs by CLSI based microbroth dilution method; assay type: functional; conditions: Acinetobacter baumannii
How it was run: (§2)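 CLSI broth microdilution in RPMI 1640 + 10% FCS in place of CAMHB. Compounds in 2-fold dilution series; inoculum 5×10^5 CFU/mL. Plates held static at 35 °C for 20 h. MIC read visually as the lowest concentration with no visible growth. […] is the reciprocal of this MIC.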

[3] = system: Staphylococcus aureus; test: Antibacterial activity against Staphylococcus aureus USA300 UAMS-1625 assessed as fold increase in MIC incubated for 20 hrs by CLSI based microbroth dilution method relative to rifabutin; assay type: functional; how it was run: as §1
[4] = system: Acinetobacter baumannii; test: Antibacterial activity against Acinetobacter baumannii HUMC1 harboring RpoB H535Q mutant assessed as fold reduction in MIC incubated for 20 hrs by CLSI based microbroth dilution method relative to rifabutin; assay type: functional
[5] = Drug accumulation in Acinetobacter baumannii HUMC1 cultured in iron-limited RPMI medium supplemented with 10% FCS measured per 5 ml of culture medium at 0.05 uM incubated for 10 mins by LC-MS/MS analysis; assay type: ADME
How it was run: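 5 mL of suspension was dosed from DMSO stocks (0.002–5 mM) and shaken at 150 rpm for 10 min at 37 °C. Cells were pelleted, washed, and lysed (sucrose/EDTA). LC-MS/MS MRM quantitation used caffeine-normalized standard curves in spiked lysate. Reported as amount per 5 mL; n≥2 independent replicates.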

[6] = system: Acinetobacter baumannii; test: Antibacterial activity against Acinetobacter baumannii HUMC1 cultured in iron-limited RPMI medium supplemented with 10% FCS assessed as inverse MIC incubated for 20 hrs by CLSI based microbroth dilution method; assay type: functional; how it was run: as §2
[7] = system: Acinetobacter baumannii; test: Antibacterial activity against Acinetobacter baumannii HUMC1 harboring RpoB H535C mutant assessed as bacterial growth inhibition incubated for 20 hrs by CLSI based microbroth dilution method; assay type: functional
How it was run: (§3)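 Microbroth dilution per CLSI in RPMI 1640 + 10% FCS (in place of CAMHB). Compounds as 2-fold serial dilutions; inoculum 5×10^5 CFU/mL of previously described HUMC1-derived mutant strains. Incubated static at 35 °C for 20 h. MIC read visually as lowest concentration preventing visible growth.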

[8] = system: Acinetobacter baumannii; test: Antibacterial activity against Acinetobacter baumannii HUMC1 harboring FhuE deletion mutant assessed as bacterial growth inhibition incubated for 20 hrs by CLSI based microbroth dilution method; assay type: functional; how it was run: as §3
[9] = Inhibition of transcription in Acinetobacter baumannii HUMC1 using pVT784 as reporter plasmid preincubated for 30 mins followed by reporter plasmid addition and measured after 60 mins by Nano-Glo luciferase assay; assay type: functional
How it was run: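 Cell-free transcription/translation used A. baumannii HUMC1 extract at 1.2 mg/mL, with extract from 2xYT+P culture after a run-off step and dialysis at pH 8.2. Compound was preincubated with extract for 30 min on ice. Reporter plasmid (0.5 nM) was then added and luminescence read after 60 min at 25 °C. Compounds were tested at 8 to 0.002 mg/L in triplicate. IC50 was fit from no-compound-normalized signal.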

[10] = system: Acinetobacter baumannii; test: Antibacterial activity against Acinetobacter baumannii HUMC1 harboring RpoB H535Q mutant assessed as bacterial growth inhibition incubated for 20 hrs by CLSI based microbroth dilution method; assay type: functional; how it was run: as §3
[11] = system: Acinetobacter baumannii; test: Antibacterial activity against Acinetobacter baumannii HUMC1 harboring RpoB H535C mutant assessed as fold reduction in MIC incubated for 20 hrs by CLSI based microbroth dilution method relative to rifabutin; assay type: functional
[12] = system: Staphylococcus aureus; test: Antibacterial activity against Staphylococcus aureus USA300 UAMS-1625 assessed as bacterial growth inhibition incubated for 20 hrs by CLSI based microbroth dilution method; assay type: functional; how it was run: as §1

| Structure (SMILES) | fold change (FC) [1] | MIC ([2]; HUMC1, 20 h, read-out: MIC) [µg/mL] | 1/MIC [6] [L/mg] | MIC [8] [µg/mL] | IC50 [9] [µg/mL] | other results |
| --- | --- | --- | --- | --- | --- | --- |
| CCN1CCC2(CC1)N=C1C(=C3NC(=O)/C(C)=C\C=C\[C@H](C)[C@H](O)[C@@H](C)[C@@H](O)[C@@H](C)[C@H](OC(C)=O)[C@H](C)[C@@H](OC)/C=C/O[C@@]4(C)Oc5c(C)c(O)c(c1c5C4=O)C3=O)N2 | 2 | 0.004 (≈ 0.00488 µM) | – | – | – | – |
| CO[C@H]1/C=C/O[C@@]2(C)Oc3c(C)c(O)c4c(c3C2=O)C2=NC3(CCN(C5CCCC5)CC3)NC2=C(NC(=O)/C(C)=C\C=C\[C@H](C)[C@H](O)[C@@H](C)[C@@H](O)[C@@H](C)[C@H](OC(C)=O)[C@@H]1C)C4=O (stereo in doubt; form 1) | 2 | ≤ 0.002 | – | – | – | – |
| CO[C@H]1/C=C/O[C@@]2(C)Oc3c(C)c(O)c4c(c3C2=O)C2=NC3(CCN(C)CC3)NC2=C(NC(=O)/C(C)=C\C=C\[C@H](C)[C@H](O)[C@@H](C)[C@@H](O)[C@@H](C)[C@H](OC(C)=O)[C@@H]1C)C4=O | 2 | 0.016 (≈ 0.0199 µM) | – | – | – | – |
| CO[C@H]1/C=C/O[C@@]2(C)Oc3c(C)c(O)c4c(c3C2=O)C2=NC3(CCN(CC5CCCC5)CC3)NC2=C(NC(=O)/C(C)=C\C=C\[C@H](C)[C@H](O)[C@@H](C)[C@@H](O)[C@@H](C)[C@H](OC(C)=O)[C@@H]1C)C4=O | – | 0.016 (≈ 0.0183 µM) | – | – | – | fold change (FC) [3]: 2 |
| CO[C@H]1/C=C/O[C@@]2(C)Oc3c(C)c(O)c4c(c3C2=O)C2=NC3(CCN(C5CC5)CC3)NC2=C(NC(=O)/C(C)=C\C=C\[C@H](C)[C@H](O)[C@@H](C)[C@@H](O)[C@@H](C)[C@H](OC(C)=O)[C@@H]1C)C4=O (stereo in doubt; form 1) | 2 | ≤ 0.002 | 1000 | 0.5 (≈ 0.602 µM) | 0.12 (≈ 0.144 µM) | fold change (FC) [4]: 2; Drug uptake [5]: 24.66 pmol; MIC [7]: 0.004 µg/mL (≈ 0.00481 µM); MIC [10]: 0.004 µg/mL (≈ 0.00481 µM); fold change (FC) [11]: 2 |
| CO[C@H]1/C=C/O[C@@]2(C)Oc3c(C)c(O)c4c(c3C2=O)C2=NC3(CCN(C(C)(C)C)CC3)NC2=C(NC(=O)/C(C)=C\C=C\[C@H](C)[C@H](O)[C@@H](C)[C@@H](O)[C@@H](C)[C@H](OC(C)=O)[C@@H]1C)C4=O | – | 0.002 (≈ 0.00236 µM) | 500 | 0.5 (≈ 0.59 µM) | 0.06 (≈ 0.0708 µM) | Activity [12]: Active; Drug uptake [5]: 32.73 pmol |
| CO[C@H]1/C=C/O[C@@]2(C)Oc3c(C)c(O)c4c(O)c(c(/C=N/N5CCN(C)CC5)c(O)c4c3C2=O)NC(=O)/C(C)=C\C=C\[C@H](C)[C@H](O)[C@@H](C)[C@@H](O)[C@@H](C)[C@H](OC(C)=O)[C@@H]1C [RIFAMPIN] | – | – | 0.25 | – | 0.07 (≈ 0.0851 µM) | Drug uptake ([5]; BLD = below limit of detection): Bld; MIC ([2]; HUMC1, read-out: MIC): 4 µg/mL (≈ 4.86 µM) |
| CO[C@H]1/C=C/O[C@@]2(C)Oc3c(C)c(O)c4c(c3C2=O)C2=NC3(CCN(c5ccccc5)CC3)NC2=C(NC(=O)/C(C)=C\C=C\[C@H](C)[C@H](O)[C@@H](C)[C@@H](O)[C@@H](C)[C@H](OC(C)=O)[C@@H]1C)C4=O | – | 0.125 (≈ 0.144 µM) | – | – | – | fold change (FC) [3]: 2 |
| CO[C@H]1/C=C/O[C@@]2(C)Oc3c(C)c(O)c4c(c3C2=O)C2=NC3(CCN(C(C)C)CC3)NC2=C(NC(=O)/C(C)=C\C=C\[C@H](C)[C@H](O)[C@@H](C)[C@@H](O)[C@@H](C)[C@H](OC(C)=O)[C@@H]1C)C4=O | 2 | 0.002 (≈ 0.0024 µM) | – | 0.5 (≈ 0.6 µM) | – | – |
| CO[C@H]1/C=C/O[C@@]2(C)Oc3c(C)c(O)c4c(c3C2=O)C2=NC3(CCN(C5CCCCC5)CC3)NC2=C(NC(=O)/C(C)=C\C=C\[C@H](C)[C@H](O)[C@@H](C)[C@@H](O)[C@@H](C)[C@H](OC(C)=O)[C@@H]1C)C4=O | – | 0.016 (≈ 0.0183 µM) | – | – | – | fold change (FC) [3]: 2 |
| CO[C@H]1/C=C/O[C@@]2(C)Oc3c(C)c(O)c4c(c3C2=O)C2=NC3(CCN(CCC(C)(C)C)CC3)NC2=C(NC(=O)/C(C)=C\C=C\[C@H](C)[C@H](O)[C@@H](C)[C@@H](O)[C@@H](C)[C@H](OC(C)=O)[C@@H]1C)C4=O | 2 | 0.06 (≈ 0.0686 µM) | 16.67 | 0.5 (≈ 0.571 µM) | 0.17 (≈ 0.194 µM) | Drug uptake [5]: 9.55 pmol; MIC [7]: 1 µg/mL (≈ 1.14 µM); MIC [10]: 1 µg/mL (≈ 1.14 µM) |
| CCC(C)(C)N1CCC2(CC1)N=C1C(=C3NC(=O)/C(C)=C\C=C\[C@H](C)[C@H](O)[C@@H](C)[C@@H](O)[C@@H](C)[C@H](OC(C)=O)[C@H](C)[C@@H](OC)/C=C/O[C@@]4(C)Oc5c(C)c(O)c(c1c5C4=O)C3=O)N2 | 2 | 0.008 (≈ 0.00929 µM) | – | – | – | – |
| CCCN1CCC2(CC1)N=C1C(=C3NC(=O)/C(C)=C\C=C\[C@H](C)[C@H](O)[C@@H](C)[C@@H](O)[C@@H](C)[C@H](OC(C)=O)[C@H](C)[C@@H](OC)/C=C/O[C@@]4(C)Oc5c(C)c(O)c(c1c5C4=O)C3=O)N2 | – | 0.004 (≈ 0.0048 µM) | – | 0.5 (≈ 0.6 µM) | – | Activity [12]: Active |
| CO[C@H]1/C=C/O[C@@]2(C)Oc3c(C)c(O)c4c(c3C2=O)C2=NC3(CCNCC3)NC2=C(NC(=O)/C(C)=C\C=C\[C@H](C)[C@H](O)[C@@H](C)[C@@H](O)[C@@H](C)[C@H](OC(C)=O)[C@@H]1C)C4=O | – | 0.25 (≈ 0.316 µM) | 4 | 0.5 (≈ 0.632 µM) | 0.05 (≈ 0.0632 µM) | fold change (FC) [3]: 2; Drug uptake [5]: 0.47 pmol; MIC [7]: 1 µg/mL (≈ 1.26 µM); MIC [10]: 1 µg/mL (≈ 1.26 µM) |
